What is called IC50 is the concentration that inhibits the measured activity by half.

Each structure is given as a SMILES string.

One experiment concerns Saccharomyces cerevisiae. Description: Growth inhibition of SOD2-deficient Saccharomyces cerevisiae YHR008C mutant at 20 ug/disc 24 to 48 hrs by agar diffusion assay. The note with it: read-out: DIZ. It counts as functional. An outline of the steps:
(§1)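 S. cerevisiae deletion mutants or wild type grown on YPD, seeded into liquid agar medium at an optical density of 0.1. 6 mm paper discs soaked with methanolic compound solution were placed on the plates and incubated at 30 °C. Growth was checked after 1 and 2 days, and the inhibition zone diameter was recorded in mm.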
As for `CC1=C([Se]CC(OC(=O)CNC(=O)OC(C)(C)C)C(=O)NCCCCCC(=O)OCc2ccccc2)C(=O)c2ccccc2C1=O` (stereo not drawn), the zone of inhibition at 20 µg/disc was 25 mm.
`CC1=C(SCCC(=O)OC(C[Se]c2ccccc2)C(=O)NCCCCCC(=O)OCc2ccccc2)C(=O)c2ccccc2C1=O` (stereo not drawn): the zone of inhibition at 20 µg/disc is 13 mm.

The test system of another experiment is Saccharomyces cerevisiae. Description: Growth inhibition of GSH2-deficient Saccharomyces cerevisiae YOL049W mutant at 20 ug/disc after 24 to 48 hrs by agar diffusion assay. The note with it: read-out: DIZ. It is filed as functional. An outline of the steps: as §1
A general note: Agar diffusion results depend on both activity and mobility in agar.
As to `CC1=C([Se]CC(OC(=O)CNC(=O)OC(C)(C)C)C(=O)NCCCCCC(=O)OCc2ccccc2)C(=O)c2ccccc2C1=O` (stereo not drawn), the zone of inhibition at 20 µg/disc was determined as 0 mm.
Still for that read-out and setting: next, `CC1=C(SCCC(=O)OC(C[Se]c2ccccc2)C(=O)NCCCCCC(=O)OCc2ccccc2)C(=O)c2ccccc2C1=O` (stereo not drawn): 0 mm.

The subject of the next experiment is Saccharomyces cerevisiae. Description: Growth inhibition of WSC4-deficient Saccharomyces cerevisiae YHL028W mutant at 20 ug/disc 24 to 48 hrs by agar diffusion assay. It counts as functional. The note with it: read-out: DIZ. An outline of the steps:
as §1
On to `CC1=C([Se]CC(OC(=O)CNC(=O)OC(C)(C)C)C(=O)NCCCCCC(=O)OCc2ccccc2)C(=O)c2ccccc2C1=O` (stereo not drawn), for which the zone of inhibition at 20 µg/disc came to 14 mm.
With `CC1=C(SCCC(=O)OC(C[Se]c2ccccc2)C(=O)NCCCCCC(=O)OCc2ccccc2)C(=O)c2ccccc2C1=O` (stereo not drawn), the zone of inhibition at 20 µg/disc amounted to 12 mm.

The next experiment deals with MCF7. Put plainly: Cytotoxicity against human MCF7 cells after 24 hrs by MTT assay. Conditions: MCF7, 24 h. It counts as functional, cell-based. Summed up: (§2)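 MTT assay. Cells were seeded at 50,000 cells/mL in medium with 10% fetal calf serum and grown for two days at 37 °C, 10% CO2. Serial dilutions of compound were then added for 24 h. MTT was added (final 0.5 mg/mL) for 2 h, and the formazan was pelleted, washed, dissolved in isopropanol with 0.4% HCl and read at 590 nm. IC50 is the concentration giving 50% of untreated-control absorbance, taken from dose-response curves; mean of two parallel experiments.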
(In general: Tetrazolium dyes change colour on reduction, which living cells bring about.)
As for `CC1=C([Se]CC(OC(=O)CNC(=O)OC(C)(C)C)C(=O)NCCCCCC(=O)OCc2ccccc2)C(=O)c2ccccc2C1=O` (stereo not drawn), half-maximal inhibition (IC50) required 4 µM.
On the same count and under the same terms, next, `CC1=C(SCCC(=O)OC(C[Se]c2ccccc2)C(=O)NCCCCCC(=O)OCc2ccccc2)C(=O)c2ccccc2C1=O` (stereo not drawn): 10 µM.

A further experiment relates to Saccharomyces cerevisiae. Description: Growth inhibition of POS5-deficient Saccharomyces cerevisiae YPL188W mutant at 20 ug/disc after 24 to 48 hrs by agar diffusion assay. It is filed as functional. The note with it: read-out: DIZ. An outline of the steps: as §1
Consider `CC1=C([Se]CC(OC(=O)CNC(=O)OC(C)(C)C)C(=O)NCCCCCC(=O)OCc2ccccc2)C(=O)c2ccccc2C1=O` (stereo not drawn), for which the zone of inhibition at 20 µg/disc worked out at 0 mm.
On the same count and under the same terms, the value for `CC1=C(SCCC(=O)OC(C[Se]c2ccccc2)C(=O)NCCCCCC(=O)OCc2ccccc2)C(=O)c2ccccc2C1=O` (stereo not drawn) was 0 mm.

For another experiment, the system named is A-431. Put plainly: Cytotoxicity against human A431 cells after 24 hrs by MTT assay. Conditions: A-431, 24 h. It counts as functional, cell-based. Summed up:
as §2
`CC1=C([Se]CC(OC(=O)CNC(=O)OC(C)(C)C)C(=O)NCCCCCC(=O)OCc2ccccc2)C(=O)c2ccccc2C1=O` (stereo not drawn) came in with an IC50 of 5 µM.
Same read-out and setting: next, `CC1=C(SCCC(=O)OC(C[Se]c2ccccc2)C(=O)NCCCCCC(=O)OCc2ccccc2)C(=O)c2ccccc2C1=O` (stereo not drawn): greater than 100 µM.

Another experiment relates to Saccharomyces cerevisiae. Description: Growth inhibition of COX17-deficient Saccharomyces cerevisiae YLL009C mutant at 20 ug/disc after 24 to 48 hrs by agar diffusion assay. Conditions: read-out: DIZ. It counts as functional. Summed up: as §1
Take `CC1=C([Se]CC(OC(=O)CNC(=O)OC(C)(C)C)C(=O)NCCCCCC(=O)OCc2ccccc2)C(=O)c2ccccc2C1=O` (stereo not drawn): the zone of inhibition at 20 µg/disc worked out at 0 mm.
Same read-out and setting: the value for `CC1=C(SCCC(=O)OC(C[Se]c2ccccc2)C(=O)NCCCCCC(=O)OCc2ccccc2)C(=O)c2ccccc2C1=O` (stereo not drawn) was 0 mm.

The next experiment concerns Saccharomyces cerevisiae. Put plainly: Growth inhibition of RCK1-deficient Saccharomyces cerevisiae YGL158W mutant at 20 ug/disc after 24 to 48 hrs by agar diffusion assay. It counts as functional. The note with it: read-out: DIZ. An outline of the steps:
as §1
Regarding `CC1=C([Se]CC(OC(=O)CNC(=O)OC(C)(C)C)C(=O)NCCCCCC(=O)OCc2ccccc2)C(=O)c2ccccc2C1=O` (stereo not drawn), the zone of inhibition at 20 µg/disc stood at 0 mm.
Same read-out and setting: the value for `CC1=C(SCCC(=O)OC(C[Se]c2ccccc2)C(=O)NCCCCCC(=O)OCc2ccccc2)C(=O)c2ccccc2C1=O` (stereo not drawn) was 0 mm.

For the next experiment, the system named is Saccharomyces cerevisiae. Description: Growth inhibition of GTT2-deficient Saccharomyces cerevisiae YLL060C mutant at 20 ug/disc after 24 to 48 hrs by agar diffusion assay. Conditions: read-out: DIZ. It counts as functional. Summed up: as §1
As to `CC1=C([Se]CC(OC(=O)CNC(=O)OC(C)(C)C)C(=O)NCCCCCC(=O)OCc2ccccc2)C(=O)c2ccccc2C1=O` (stereo not drawn), the zone of inhibition at 20 µg/disc is 18 mm.
On the same count and under the same terms, the value for `CC1=C(SCCC(=O)OC(C[Se]c2ccccc2)C(=O)NCCCCCC(=O)OCc2ccccc2)C(=O)c2ccccc2C1=O` (stereo not drawn) was 0 mm.

In a further experiment the test system is Saccharomyces cerevisiae. Put plainly: Growth inhibition of UFD2-deficient Saccharomyces cerevisiae YDL190C mutant at 20 ug/disc after 24 to 48 hrs by agar diffusion assay. It counts as functional. Conditions: read-out: DIZ. Summed up: as §1
Take `CC1=C([Se]CC(OC(=O)CNC(=O)OC(C)(C)C)C(=O)NCCCCCC(=O)OCc2ccccc2)C(=O)c2ccccc2C1=O` (stereo not drawn): the zone of inhibition at 20 µg/disc was 0 mm.
Still for that read-out and setting: next, `CC1=C(SCCC(=O)OC(C[Se]c2ccccc2)C(=O)NCCCCCC(=O)OCc2ccccc2)C(=O)c2ccccc2C1=O` (stereo not drawn): 0 mm.

System in a further experiment: not listed separately
Put plainly: Cytotoxicity against human PHF cells after 24 hrs by MTT assay. It counts as cell-based.
Details: not given
An outline of the steps:
as §2
In turn, `CC1=C([Se]CC(OC(=O)CNC(=O)OC(C)(C)C)C(=O)NCCCCCC(=O)OCc2ccccc2)C(=O)c2ccccc2C1=O` (stereo not drawn) returned an IC50 of 6 µM.
In the case of `CC1=C(SCCC(=O)OC(C[Se]c2ccccc2)C(=O)NCCCCCC(=O)OCc2ccccc2)C(=O)c2ccccc2C1=O` (stereo not drawn), 50 µM corresponded to half-maximal inhibition (IC50).

Another experiment concerns Saccharomyces cerevisiae. Description: Growth inhibition of wild type Saccharomyces cerevisiae BY4741 at 20 ug/disc after 24 to 48 hrs by agar diffusion assay. It is filed as functional. Conditions: read-out: DIZ. Summed up:
as §1
For `CC1=C([Se]CC(OC(=O)CNC(=O)OC(C)(C)C)C(=O)NCCCCCC(=O)OCc2ccccc2)C(=O)c2ccccc2C1=O` (stereo not drawn), the zone of inhibition at 20 µg/disc is 0 mm.
Still for that read-out and setting: the value for `CC1=C(SCCC(=O)OC(C[Se]c2ccccc2)C(=O)NCCCCCC(=O)OCc2ccccc2)C(=O)c2ccccc2C1=O` (stereo not drawn) was 0 mm.

The subject of a further experiment is MCF7. Put plainly: Induction of oxidative stress in human MCF7 cells assessed as decrease in GSH level at 5 uM after 1 hr by DTNB assay relative to control.
Details: not given
Set-up: scale not given: the % may be the effect or the level left. It is filed as functional. An outline of the steps: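 MCF-7 cells (10^6) were treated for 1 h at 37 °C, trypsinized, and washed twice with cold PBS. GSH was extracted with chilled 5% metaphosphoric acid at 4 °C for 2 h, then the lysate was centrifuged. Supernatant was mixed with 0.2 M sodium phosphate pH 8.0 and 0.04 mM DTNB for 10 min at room temperature. Absorbance was read at 412 nm against a reagent blank, and GSH was quantified from a standard curve.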
For the compound `CC1=C([Se]CC(OC(=O)CNC(=O)OC(C)(C)C)C(=O)NCCCCCC(=O)OCc2ccccc2)C(=O)c2ccccc2C1=O` (stereo not drawn), the Activity worked out at 76%.

The next experiment relates to A498. Put plainly: Cytotoxicity against human A498 cells after 24 hrs by MTT assay. It counts as functional, cell-based. The note with it: A498, 24 h. Summed up:
as §2
`CC1=C([Se]CC(OC(=O)CNC(=O)OC(C)(C)C)C(=O)NCCCCCC(=O)OCc2ccccc2)C(=O)c2ccccc2C1=O` (stereo not drawn) returned a half-maximal inhibitory concentration (IC50) of 7 µM.
Same read-out and setting: the value for `CC1=C(SCCC(=O)OC(C[Se]c2ccccc2)C(=O)NCCCCCC(=O)OCc2ccccc2)C(=O)c2ccccc2C1=O` (stereo not drawn) was greater than 100 µM.

The test system of a further experiment is HUVEC. Description: Cytotoxicity against human HUVEC cells after 24 hrs by MTT assay. It counts as cell-based.
Details: not given
An outline of the steps:
as §2
Compound `CC1=C([Se]CC(OC(=O)CNC(=O)OC(C)(C)C)C(=O)NCCCCCC(=O)OCc2ccccc2)C(=O)c2ccccc2C1=O` (stereo not drawn) registered an IC50 of 36 µM.
On the same count and under the same terms, the value for `CC1=C(SCCC(=O)OC(C[Se]c2ccccc2)C(=O)NCCCCCC(=O)OCc2ccccc2)C(=O)c2ccccc2C1=O` (stereo not drawn) was 23 µM.

The next experiment concerns Saccharomyces cerevisiae. Description: Growth inhibition of SOD1-deficient Saccharomyces cerevisiae YJR104C mutant at 20 ug/disc after 24 to 48 hrs by agar diffusion assay. It counts as functional. Conditions: read-out: DIZ. An outline of the steps:
as §1
For the compound `CC1=C([Se]CC(OC(=O)CNC(=O)OC(C)(C)C)C(=O)NCCCCCC(=O)OCc2ccccc2)C(=O)c2ccccc2C1=O` (stereo not drawn), the zone of inhibition at 20 µg/disc was 20 mm.
The same measure, in the same setting: next, `CC1=C(SCCC(=O)OC(C[Se]c2ccccc2)C(=O)NCCCCCC(=O)OCc2ccccc2)C(=O)c2ccccc2C1=O` (stereo not drawn): 18 mm.

The next experiment has as its system Saccharomyces cerevisiae. Description: Growth inhibition of PST2-deficient Saccharomyces cerevisiae YDR032C mutant at 20 ug/disc 24 to 48 hrs by agar diffusion assay. It is filed as functional. The note with it: read-out: DIZ. Summed up: as §1
On to `CC1=C([Se]CC(OC(=O)CNC(=O)OC(C)(C)C)C(=O)NCCCCCC(=O)OCc2ccccc2)C(=O)c2ccccc2C1=O` (stereo not drawn), for which the zone of inhibition at 20 µg/disc is 11 mm.
The same measure, in the same setting: next, `CC1=C(SCCC(=O)OC(C[Se]c2ccccc2)C(=O)NCCCCCC(=O)OCc2ccccc2)C(=O)c2ccccc2C1=O` (stereo not drawn): 12 mm.

The values above are taken from ChEMBL document CHEMBL2177069, “Novel peptidomimetic compounds containing redox active chalcogens and quinones as potential anticancer agents” (Eur J Med Chem, 2012).
